Activity calls are given as the source filed them. No cut-off for these calls is given here.
Experiments:
[1] = Drug concentration in CB17 SCID mouse plasma xenografted with human VCaP cells at 12.5 mg/kg, po measured after 24 hrs by LC-MS/MS analysis; type: ADME, organism-based
Outline: (§1)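 SCID mice bearing one VCaP tumour each given a single oral 12.5 mg/kg dose in 100% PEG200. Plasma and tumour tissue collected at 6 and 24 h, 3 mice per time point. Values are mean ± SD.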

[2] = Downregulation of KLK3 gene expression in human LNCaP cells at 0.3 nM incubated for 24 hrs by qRT-PCR analysis; type: functional
Outline: (§2)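 LNCaP cells (RPMI 1640) or VCaP cells (DMEM Glutamax), both with 10% FBS, treated for 24 h. KLK3 mRNA measured by qRT-PCR and calculated by the comparative CT method against GAPDH and vehicle.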

VCaP [3] = test: Induction of androgen receptor degradation in human VCaP cells at 100 nM pretreated with MG132 for 2 hrs followed by compound addition and 3 hrs by Western blot analysis; type: functional, cell-based; conditions: time 5.0 hrs
Outline: (§3)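 LNCaP or VCaP cells pretreated 2 h with DMSO, ARi-12 (10 μM), thalidomide (10 μM), MG-132 (3 μM) or MLN4924 (0.5 μM), then given degrader at 100 nM for 3 h. AR measured by Western blot with GAPDH as loading control.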

[4] = Metabolic stability in rat liver microsomes assessed as half life at 1 uM measured upto 45 mins in presence of NADPH by LC-MS/MS analysis; type: ADME, Microsome; conditions: 0.75 h
Outline: (§4)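 Pooled liver microsomes from each species: 1 μM compound with 0.5 mg/mL microsomes and 1.7 mM NADPH in 0.1 M K-phosphate, pH 7.4, 5 mM MgCl2, 37 °C. Sampled at 0, 5, 10, 15, 30 and 45 min with cold ACN quench. No-NADPH incubation as negative control; ketanserin as positive control. LC-MS/MS; half-life from ln(remaining) versus time.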

[5] = Drug concentration in CB17 SCID mouse plasma xenografted with human VCaP cells at 12.5 mg/kg, po measured after 6 hrs by LC-MS/MS analysis; type: ADME, organism-based; outline: as §1
[6] = Metabolic stability in human hepatocytes assessed as half life at 1 uM measured upto 120 mins in presence of NADPH by LC-MS/MS analysis; type: ADME, cell-based, Hepatocyte; conditions: 2 h
[7] = target: Androgen receptor (Homo sapiens) (UniProt P10275); test: In vivo induction of androgen receptor degradation in human VCaP cells xenografted in CB17 SCID mouse assessed as reduction in AR protein level at 12.5 mg/kg, po measured after 6 hrs by […] analysis; parameters: scale not given: the % may be the effect or the level left
[8] = Metabolic stability in human liver microsomes assessed as half life at 1 uM measured upto 45 mins in presence of NADPH by LC-MS/MS analysis; type: ADME, Microsome; conditions: 0.75 h; outline: as §4
[9] = Metabolic stability in monkey liver microsomes assessed as half life at 1 uM measured upto 45 mins in presence of NADPH by LC-MS/MS analysis; type: ADME, Macaca mulatta, Microsome; conditions: rhesus monkey, 0.75 h; outline: as §4
Cytochrome P450 2B6 = target: T1, Cytochrome P450 2B6 (Homo sapiens, UniProt P20813); test: Inhibition of CYP2B6 in human liver microsomes preincubated for 5 mins followed by NADPH addition and measured after 10 mins by LC/MS analysis; type: ADME, Microsome
T1 sequence (P20813 whole entry): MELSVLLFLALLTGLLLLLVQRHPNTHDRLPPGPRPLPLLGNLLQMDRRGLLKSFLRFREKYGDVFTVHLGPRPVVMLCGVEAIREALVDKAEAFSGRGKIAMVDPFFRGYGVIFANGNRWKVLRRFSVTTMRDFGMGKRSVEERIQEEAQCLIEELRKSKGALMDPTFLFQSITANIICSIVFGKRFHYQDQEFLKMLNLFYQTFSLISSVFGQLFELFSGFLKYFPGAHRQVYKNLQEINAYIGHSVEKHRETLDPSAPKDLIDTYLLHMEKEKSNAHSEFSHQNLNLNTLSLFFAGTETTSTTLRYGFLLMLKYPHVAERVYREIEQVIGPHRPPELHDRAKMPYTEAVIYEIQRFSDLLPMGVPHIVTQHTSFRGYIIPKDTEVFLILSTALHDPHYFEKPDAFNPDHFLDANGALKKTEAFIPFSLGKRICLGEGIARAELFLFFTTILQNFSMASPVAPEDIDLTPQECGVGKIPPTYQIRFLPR

LNCaP = test: Induction of androgen receptor degradation in human LNCaP cells at 100 nM pretreated with MG132 for 2 hrs followed by compound addition and 3 hrs by Western blot analysis; type: functional, cell-based; conditions: time 5.0 hrs; outline: as §3
Cytochrome P450 2C19 = Cytochrome P450 2C19 (Homo sapiens, UniProt P33261); test: Inhibition of CYP2C19 in human liver microsomes preincubated for 5 mins followed by NADPH addition and measured after 10 mins by LC/MS analysis; type: ADME, Microsome
Chain of Cytochrome P450 2C19 (P33261 whole entry): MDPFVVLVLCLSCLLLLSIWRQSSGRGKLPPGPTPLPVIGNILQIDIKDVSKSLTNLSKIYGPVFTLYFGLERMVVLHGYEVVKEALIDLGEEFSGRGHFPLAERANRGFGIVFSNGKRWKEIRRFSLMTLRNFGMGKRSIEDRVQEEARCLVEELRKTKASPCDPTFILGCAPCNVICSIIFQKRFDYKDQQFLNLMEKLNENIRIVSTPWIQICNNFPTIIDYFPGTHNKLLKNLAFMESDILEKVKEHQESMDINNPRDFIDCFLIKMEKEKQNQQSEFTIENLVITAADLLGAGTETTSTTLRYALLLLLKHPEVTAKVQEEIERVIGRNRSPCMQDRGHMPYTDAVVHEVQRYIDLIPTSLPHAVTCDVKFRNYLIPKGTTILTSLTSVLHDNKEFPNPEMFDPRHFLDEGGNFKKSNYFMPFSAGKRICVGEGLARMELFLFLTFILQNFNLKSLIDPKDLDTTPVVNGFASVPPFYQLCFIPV

[10] = Oral bioavailability in ICR mouse at 5 mg/kg measured up to 24 hrs by LC-MS/MS analysis; type: ADME, organism-based; conditions: in vivo
Outline: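 Male ICR mice. IV 2 mg/kg and PO 5 mg/kg, both in 10% PEG400 + 90% PBS adjusted to pH 8.0. Plasma sampled to 24 h; F from IV and PO exposure.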

[11] = Toxicity in CB17 SCID mouse assessed as weight loss at 3.75 to 30 mg/kg, po; type: organism-based; conditions: in vivo, dose 3.75-30 mg/kg
Outline: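 SCID mice bearing VCaP xenografts dosed by oral gavage once daily for 21 days. Body weight and signs of toxicity monitored throughout.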

[12] = Downregulation of KLK3 gene expression in human VCaP cells at 30 nM incubated for 24 hrs by qRT-PCR analysis; type: functional; outline: as §2
[13] = Plasma protein binding in mouse at 1 uM after 5 hrs by equilibrium dialysis based LC-MS/MS analysis; type: ADME, cell-free
Outline: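 Equilibrium dialysis of pooled plasma of each species spiked at 1 μM against 0.1 M sodium phosphate, pH 7.4. 5 h at 37 °C with shaking at 60 rpm. Both sides matrix-matched, ACN/IS quench, LC/MS. % bound = 100 − (buffer/plasma peak-area ratio × 100); recovery also calculated. Warfarin as reference.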

[14] = Metabolic stability in mouse liver microsomes assessed as half life at 1 uM measured upto 45 mins in presence of NADPH by LC-MS/MS analysis; type: ADME, Microsome; conditions: 0.75 h; outline: as §4
[15] = Downregulation of KLK3 gene expression in human VCaP cells at 1 nM incubated for 24 hrs by qRT-PCR analysis; type: functional
Outline: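 VCaP cells (ATCC) grown in DMEM with Glutamax plus 10% FBS at 37 °C, 5% CO2. Cells treated 24 h; KLK3 mRNA measured by qRT-PCR, expression by comparative CT method, normalised to GAPDH (ΔCT) and then to vehicle control (ΔΔCT).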

Mus musculus = test: In vivo induction of androgen receptor degradation in human VCaP cells xenografted in CB17 SCID mouse assessed as reduction in FKBP5 mRNA level at 12.5 mg/kg, po measured after 6 to 24 hrs by qRT-PCR analysis; type: functional, organism-based; conditions: time 6-24 hrs
VCaP [16] = test: Induction of androgen receptor degradation in human VCaP cells at 100 nM pretreated with MLN4924 for 2 hrs followed by compound addition and 3 hrs by Western blot analysis; type: functional, cell-based; conditions: time 5.0 hrs; outline: as §3

## C[C@H]1CC2(CCN(c3ccc(C(=O)N4CCN(C5CN(c6ccc7c(c6)C(=O)N(C6CCC(=O)NC6=O)C7=O)C5)CC4)cc3)CC2)CN1c1ccc(C#N)c(Cl)c1 (stereo not given in full)
[1]
  concentration at 24 h: 742 ng/mL
[2]
  Activity: 53%
VCaP [3]
  Activity: inactive
[4]
  t1/2: > 1 h
[5]
  concentration at 6 h: 985 ng/mL
[6]
  t1/2: > 2 h
[7]
  Activity: 73%
[8]
  t1/2: > 1 h
[9]
  t1/2: > 1 h
Cytochrome P450 2B6
  IC50: > 10 µM
LNCaP
  Activity: inactive
Cytochrome P450 2C19
  IC50: > 10 µM
[10]
  F: 53%
[11]
  Activity: < 5%
[12]
  Activity: 87%
[13]
  PPB: 99.2%
[14]
  t1/2: > 1 h
[15]
  Activity: 51%
Mus musculus
  Activity: Active
VCaP [16]
  Activity: inactive

From ChEMBL document CHEMBL5331127, “Discovery of ARD-2051 as a Potent and Orally Efficacious Proteolysis Targeting Chimera (PROTAC) Degrader of Androgen Receptor for the Treatment of Advanced Prostate Cancer” (J Med Chem, 2023)
